# From ChEMBL document CHEMBL1123067, “Evaluation of the brain-specific delivery of radioiodinated (iodophenyl)alkyl-substituted amines coupled to a dihydropyridine carrier” (J Med Chem, 1985)
# Experiments:
# Type in all cases: ADME, organism-based
# [1] = tested on: Rattus norvegicus; experiment: Distribution of radioactivity in liver tissues of Sprague-Dawley rats after 30 min injecton by intravenously; 0.54-0.89; conditions: in vivo, iv, 0.5 h
# How it was run: (§1)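 Female Sprague-Dawley rats, 10–12 weeks old (170–200 g), fed ad libitum, under ether anaesthesia. Each received 15.1 μCi of the ¹²⁵I-labelled pyridinium conjugate or 10.6 μCi of the dihydropyridine conjugate by lateral tail vein. Dose was in 20% Me2SO/saline with vitamin E (~5 mg/mL), 0.22-μm filtered. Five rats per time point. Tissue activity was read against injected-solution standards as % injected dose/g.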
# [2] = tested on: Rattus norvegicus; experiment: Distribution of radioactivity in liver tissues of Sprague-Dawley rats after 60 min injecton by intravenously; 0.38-0.57; conditions: in vivo, iv, 1 h; how it was run: as §1
# [3] = tested on: Rattus norvegicus; experiment: Distribution of radioactivity in kidney tissues of Sprague-Dawley rats after 30 min injecton by intravenously; 0.58-0.73; conditions: in vivo, iv, 0.5 h; how it was run: as §1
# [4] = tested on: Rattus norvegicus; experiment: Distribution of radioactivity in kidney tissues of Sprague-Dawley rats after 5 min injecton by intravenously; 1.73-2.64; conditions: in vivo, iv; how it was run: as §1
# [5] = tested on: Rattus norvegicus; experiment: Distribution of radioactivity in kidney tissues of Sprague-Dawley rats after 60 min injecton by intravenously; 0.49-0.57; conditions: in vivo, iv, 1 h; how it was run: as §1
# [6] = tested on: Rattus norvegicus; experiment: Distribution of radioactivity in liver tissues of Sprague-Dawley rats after 15 min injecton by intravenously; 0.81-1.18; conditions: in vivo, iv, 0.25 h; how it was run: as §1
# [7] = tested on: Rattus norvegicus; experiment: Distribution of radioactivity in lung tissues of Sprague-Dawley rats after 15 min injecton by intravenously; 0.58-0.86; conditions: in vivo, iv, 0.25 h
# How it was run: (§2)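 Female Sprague-Dawley rats, 10–12 weeks, 170–200 g, fed ad libitum, five per time point. Agent dissolved in minimal Me2SO, diluted with saline to 20% Me2SO, with vitamin E (~5 mg/mL) added, 0.22-µm filtered. 15.1 or 10.6 µCi (per agent) injected into lateral tail vein under ether. Lungs taken; % injected dose/g against injected-solution standards; mean (range).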
# [8] = tested on: Rattus norvegicus; experiment: Distribution of radioactivity in lung tissues of Sprague-Dawley rats after 30 min injecton by intravenously; 0.54-0.7; conditions: in vivo, iv, 0.5 h; how it was run: as §2
# [9] = tested on: Rattus norvegicus; experiment: Distribution of radioactivity in lung tissues of Sprague-Dawley rats after 5 min injecton by intravenously; 0.76-0.91; conditions: in vivo, iv; how it was run: as §2
# [10] = tested on: Rattus norvegicus; experiment: Distribution of radioactivity in lung tissues of Sprague-Dawley rats after 60 min injecton by intravenously; 0.5-0.65; conditions: in vivo, iv, 1 h; how it was run: as §2
# [11] = tested on: Rattus norvegicus; experiment: Distribution of radioactivity in brain tissues of Sprague-Dawley rats after 5 min injecton by intravenously; 0.05-0.07; conditions: in vivo, iv
# [12] = tested on: Rattus norvegicus; experiment: Distribution of radioactivity in brain tissues of Sprague-Dawley rats after 60 min injecton by intravenously; 0.03-0.06; conditions: in vivo, iv, 1 h
# [13] = tested on: Rattus norvegicus; experiment: Distribution of radioactivity in blood tissues of Sprague-Dawley rats after 5 min injecton by intravenously; 1.0-1.24; conditions: in vivo, iv
# [14] = tested on: Rattus norvegicus; experiment: Distribution of radioactivity in heart tissues of Sprague-Dawley rats after 60 min injecton by intravenously; 0.58-0.75; conditions: in vivo, iv, 1 h; how it was run: as §1
# [15] = tested on: Rattus norvegicus; experiment: Distribution of radioactivity in kidney tissues of Sprague-Dawley rats after 15 min injecton by intravenously; 0.62-0.92; conditions: in vivo, iv, 0.25 h; how it was run: as §1
# [16] = tested on: Rattus norvegicus; experiment: Distribution of radioactivity in blood tissues of Sprague-Dawley rats after 60 min injecton by intravenously; 0.58-0.77; conditions: in vivo, iv, 1 h
# [17] = tested on: Rattus norvegicus; experiment: Distribution of radioactivity in brain tissues of Sprague-Dawley rats after 15 min injecton by intravenously; 0.03-0.06; conditions: in vivo, iv, 0.25 h
# [18] = tested on: Rattus norvegicus; experiment: Distribution of radioactivity in heart tissues of Sprague-Dawley rats after 15 min injecton by intravenously; 0.68-0.84; conditions: in vivo, iv, 0.25 h
# [19] = tested on: Rattus norvegicus; experiment: Distribution of radioactivity in heart tissues of Sprague-Dawley rats after 30 min injecton by intravenously; 0.58-0.82; conditions: in vivo, iv, 0.5 h; how it was run: as §1
# [20] = tested on: Rattus norvegicus; experiment: Distribution of radioactivity in blood tissues of Sprague-Dawley rats after 15 min injecton by intravenously; 0.72-1.03; conditions: in vivo, iv, 0.25 h
# [21] = tested on: Rattus norvegicus; experiment: Distribution of radioactivity in blood tissues of Sprague-Dawley rats after 30 min injecton by intravenously; 0.65-0.83; conditions: in vivo, iv, 0.5 h
# [22] = tested on: Rattus norvegicus; experiment: Distribution of radioactivity in heart tissues of Sprague-Dawley rats after 5 min injecton by intravenously; 0.79-0.85; conditions: in vivo, iv; how it was run: as §1
# [23] = tested on: Rattus norvegicus; experiment: Distribution of radioactivity in brain tissues of Sprague-Dawley rats after 30 min injecton by intravenously; 0.03-0.06; conditions: in vivo, iv, 0.5 h
# [24] = tested on: Rattus norvegicus; experiment: Distribution of radioactivity in liver tissues of Sprague-Dawley rats after 5 min injecton by intravenously; 1.03-1.31; conditions: in vivo, iv; how it was run: as §1
# [25] = tested on: Rattus norvegicus; experiment: Distribution of radioactivity in kidney tissues of Sprague-Dawley rats after 30 min injection by intravenously; value ranges from 1.14-1.4; conditions: in vivo, iv, 0.5 h; how it was run: as §1
# [26] = tested on: Rattus norvegicus; experiment: Distribution of radioactivity in liver tissues of Sprague-Dawley rats after 30 min injection by intravenously; value ranges from 1.06-1.29; conditions: in vivo, iv, 0.5 h; how it was run: as §1
# [27] = tested on: Rattus norvegicus; experiment: Distribution of radioactivity in liver tissues of Sprague-Dawley rats after 5 min injection by intravenously; value ranges from 1.06-2.71; conditions: in vivo, iv; how it was run: as §1
# [28] = tested on: Rattus norvegicus; experiment: Distribution of radioactivity in liver tissues of Sprague-Dawley rats after 60 min injection by intravenously; value ranges from 0.47-1.17; conditions: in vivo, iv, 1 h; how it was run: as §1
# [29] = tested on: Rattus norvegicus; experiment: Distribution of radioactivity in lung tissues of Sprague-Dawley rats after 15 min injection by intravenously; value ranges from 3.10-3.77; conditions: in vivo, iv, 0.25 h; how it was run: as §2
# [30] = tested on: Rattus norvegicus; experiment: Distribution of radioactivity in kidney tissues of Sprague-Dawley rats after 5 min injection by intravenously; value ranges from 1.64-3.43; conditions: in vivo, iv; how it was run: as §1
# [31] = tested on: Rattus norvegicus; experiment: Distribution of radioactivity in kidney tissues of Sprague-Dawley rats after 60 min injection by intravenously; value ranges from 0.89-1.19; conditions: in vivo, iv, 1 h; how it was run: as §1
# [32] = tested on: Rattus norvegicus; experiment: Distribution of radioactivity in liver tissues of Sprague-Dawley rats after 15 min injection by intravenously; value ranges from 1.23-1.78; conditions: in vivo, iv, 0.25 h; how it was run: as §1
# [33] = tested on: Rattus norvegicus; experiment: Distribution of radioactivity in heart tissues of Sprague-Dawley rats after 15 min injection by intravenously; value ranges from 2.24-2.58; conditions: in vivo, iv, 0.25 h
# [34] = tested on: Rattus norvegicus; experiment: Distribution of radioactivity in lung tissues of Sprague-Dawley rats after 30 min injection by intravenously; value ranges from 2.26-2.89; conditions: in vivo, iv, 0.5 h; how it was run: as §2
# [35] = tested on: Rattus norvegicus; experiment: Distribution of radioactivity in lung tissues of Sprague-Dawley rats after 5 min injection by intravenously; value ranges from 3.62-7.08; conditions: in vivo, iv; how it was run: as §2
# [36] = tested on: Rattus norvegicus; experiment: Distribution of radioactivity in lung tissues of Sprague-Dawley rats after 60 min injection by intravenously; value ranges from 2.11-3.79; conditions: in vivo, iv, 1 h; how it was run: as §2
# [37] = tested on: Rattus norvegicus; experiment: Distribution of radioactivity in brain tissues of Sprague-Dawley rats after 60 min injection by intravenously; value ranges from 0.76-1.42; conditions: in vivo, iv, 1 h
# [38] = tested on: Rattus norvegicus; experiment: Distribution of radioactivity in blood tissues of Sprague-Dawley rats after 60 min injection by intravenously; value ranges from 0.28-0.37; conditions: in vivo, iv, 1 h
# [39] = tested on: Rattus norvegicus; experiment: Distribution of radioactivity in heart tissues of Sprague-Dawley rats after 60 min injection by intravenously; value ranges from 1.68-2.23; conditions: in vivo, iv, 1 h; how it was run: as §1
# [40] = tested on: Rattus norvegicus; experiment: Distribution of radioactivity in kidney tissues of Sprague-Dawley rats after 15 min injection by intravenously; value ranges from 1.42-1.82; conditions: in vivo, iv, 0.25 h; how it was run: as §1
# [41] = tested on: Rattus norvegicus; experiment: Distribution of radioactivity in brain tissues of Sprague-Dawley rats after 15 min injection by intravenously; value ranges from 1.05-1.25; conditions: in vivo, iv, 0.25 h
# [42] = tested on: Rattus norvegicus; experiment: Distribution of radioactivity in heart tissues of Sprague-Dawley rats after 30 min injection by intravenously; value ranges from 1.96-2.46; conditions: in vivo, iv, 0.5 h
# [43] = tested on: Rattus norvegicus; experiment: Distribution of radioactivity in blood tissues of Sprague-Dawley rats after 15 min injection by intravenously; value ranges from 0.31-0.4; conditions: in vivo, iv, 0.25 h
# [44] = tested on: Rattus norvegicus; experiment: Distribution of radioactivity in blood tissues of Sprague-Dawley rats after 30 min injection by intravenously; value ranges from 0.35-0.4; conditions: in vivo, iv, 0.5 h
# [45] = tested on: Rattus norvegicus; experiment: Distribution of radioactivity in blood tissues of Sprague-Dawley rats after 5 min injection by intravenously; value ranges from 0.28-0.46; conditions: in vivo, iv
# [46] = tested on: Rattus norvegicus; experiment: Distribution of radioactivity in heart tissues of Sprague-Dawley rats after 5 min injection by intravenously; value ranges from 2.36-3.96; conditions: in vivo, iv; how it was run: as §1
# [47] = tested on: Rattus norvegicus; experiment: Distribution of radioactivity in brain tissues of Sprague-Dawley rats after 30 min injection by intravenously; value ranges from 0.81-1.26; conditions: in vivo, iv, 0.5 h
# [48] = tested on: Rattus norvegicus; experiment: Distribution of radioactivity in brain tissues of Sprague-Dawley rats after 5 min injection by intravenously; value ranges from 0.97-2.17; conditions: in vivo, iv
# [49] = Brain to blood ratio in Sprague-Dawley rats after 5 min injection by intravenously; conditions: rat, brain and blood, iv
# How it was run: (§3)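 Female Sprague-Dawley rats, 10–12 weeks old (170–200 g), fed ad libitum. The ¹²⁵I-labelled agent was dissolved in minimal Me2SO, diluted with saline to a final 20% Me2SO, filtered (0.22 μm), and injected into a lateral tail vein under ether anaesthesia. Tissues were counted against samples of the injected solution and expressed as % injected dose/g (mean, range). Brain/blood ratio is from the means.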
# [50] = Brain to blood ratio in Sprague-Dawley rats after 60 min injection by intravenously; conditions: rat, brain and blood, iv; how it was run: as §3
# [51] = Brain to blood ratio in Sprague-Dawley rats after 30 min injection by intravenously; conditions: rat, brain and blood, iv; how it was run: as §3
# [52] = Brain to blood ratio in Sprague-Dawley rats after 15 min injection by intravenously; conditions: rat, brain and blood, iv; how it was run: as §3
smiles,measurement,setting,value
C[n+]1cccc(C(=O)Nc2ccc([125I])cc2)c1.[I-],Distribution,[1],0.71%
same,Distribution,[2],0.49%
same,Distribution,[3],0.65%
same,Distribution,[4],2.1%
same,Distribution,[5],0.53%
same,Distribution,[6],1.04%
same,Distribution,[7],0.72%
same,Distribution,[8],0.62%
same,Distribution,[9],0.84%
same,Distribution,[10],0.57%
same,Distribution,[11],0.06%
same,Distribution,[12],0.04%
same,Distribution,[13],1.11%
same,Distribution,[14],0.67%
same,Distribution,[15],0.74%
same,Distribution,[16],0.67%
same,Distribution,[17],0.05%
same,Distribution,[18],0.76%
same,Distribution,[19],0.68%
same,Distribution,[20],0.87%
same,Distribution,[21],0.75%
same,Distribution,[22],0.83%
same,Distribution,[23],0.04%
same,Distribution,[24],1.18%
CN1C=CCC(C(=O)Nc2ccc([125I])cc2)=C1,Distribution,[25],1.23%
same,Distribution,[26],1.18%
same,Distribution,[27],1.65%
same,Distribution,[28],0.82%
same,Distribution,[29],3.3%
same,Distribution,[30],2.36%
same,Distribution,[31],1.07%
same,Distribution,[32],1.56%
same,Distribution,[33],2.43%
same,Distribution,[34],2.43%
same,Distribution,[35],4.61%
same,Distribution,[36],2.77%
same,Distribution,[37],1.12%
same,Distribution,[38],0.31%
same,Distribution,[39],1.88%
same,Distribution,[40],1.56%
same,Distribution,[41],1.16%
same,Distribution,[42],2.18%
same,Distribution,[43],0.35%
same,Distribution,[44],0.38%
same,Distribution,[45],0.37%
same,Distribution,[46],2.86%
same,Distribution,[47],1.01%
same,Distribution,[48],1.14%
same,Kp at 5 min,[49],3.87
same,Kp at 1 h,[50],3.6
same,Kp at 0.5 h,[51],2.66
same,Kp at 0.25 h,[52],3.29
